Measurements: ChEMBL document CHEMBL1147968, “Novel lbeta-methylcarbapenems having cyclic sulfonamide moieties: synthesis and evaluation of in vitro antibacterial activity” (2007)
In brackets after ≈: the same amount, converted by molar mass.

Experiments:
Providencia rettgeri [1] = test: Antibacterial activity against Proteus rettgeri 937 after 18 to 24 hrs by agar dilution method; assay type: functional
Outline: (§1)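 MICs were determined by agar dilution on test agar. An overnight tryptosoy broth culture was diluted in the same broth to about 10⁶ cells/mL and spotted with an inoculating device onto agar containing serial twofold dilutions of compound. Plates were incubated at 37 °C for 18–20 h, and the MIC was the lowest concentration with no visible growth.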

Bacillus subtilis = test: Antibacterial activity against Bacillus subtilis ATCC 6633 after 18 to 24 hrs by agar dilution method; assay type: functional; outline: as §1
Staphylococcus aureus [2] = test: Antibacterial activity against Staphylococcus aureus 1218 after 18 to 24 hrs by agar dilution method; assay type: functional; outline: as §1
Streptococcus agalactiae = test: Antibacterial activity against Streptococcus agalactiae 32 after 18 to 24 hrs by agar dilution method; assay type: functional; outline: as §1
Pseudomonas aeruginosa [3] = test: Antibacterial activity against Pseudomonas aeruginosa 110/2 after 18 to 24 hrs by agar dilution method; assay type: functional; outline: as §1
Burkholderia cepacia = test: Antibacterial activity against Pseudomonas cepacia after 18 to 24 hrs by agar dilution method; assay type: functional; outline: as §1
Pseudomonas aeruginosa [4] = test: Antibacterial activity against Pseudomonas aeruginosa 880/2 after 18 to 24 hrs by agar dilution method; assay type: functional; outline: as §1
Staphylococcus = test: Antibacterial activity against coagulase negative Staphylococcus after 18 to 24 hrs by agar dilution method; assay type: functional
Outline: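 Agar dilution on test agar holding serial twofold dilutions of compound. Overnight tryptosoy broth cultures were diluted in the same broth to about 10⁶ cells/mL and spotted with an inoculating device. Plates were incubated at 37 °C for 18–20 h.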

Proteus vulgaris = test: Antibacterial activity against Proteus vulgaris 868 after 18 to 24 hrs by agar dilution method; assay type: functional; outline: as §1
Providencia rettgeri [5] = test: Antibacterial activity against Proteus rettgeri 936 after 18 to 24 hrs by agar dilution method; assay type: functional; outline: as §1
Enterobacter cloacae [6] = test: Antibacterial activity against Enterobacter cloacae after 18 to 24 hrs by agar dilution method; assay type: functional; outline: as §1
Enterococcus faecium = test: Antibacterial activity against Streptococcus faecium 77A after 18 to 24 hrs by agar dilution method; assay type: functional; outline: as §1
Citrobacter freundii = test: Antibacterial activity against Citrobacter freundii 323 after 18 to 24 hrs by agar dilution method; assay type: functional; outline: as §1
Salmonella typhimurium = test: Antibacterial activity against Salmonella Typhimurium after 18 to 24 hrs by agar dilution method; assay type: functional, Salmonella enterica subsp. enterica serovar Typhimurium; settings: Salmonella enterica; outline: as §1
Proteus mirabilis = test: Antibacterial activity against Proteus mirabilis 112/3 after 18 to 24 hrs by agar dilution method; assay type: functional; outline: as §1
Klebsiella pneumoniae = test: Antibacterial activity against Klebsiella pneumoniae 523 after 18 to 24 hrs by agar dilution method; assay type: functional; outline: as §1
[7] = test system: Corynebacterium diphtheriae; test: Antibacterial activity against Corynebacterium diphtheriae after 18 to 24 hrs by agar dilution method; assay type: functional; outline: as §1
Pseudomonas aeruginosa [8] = test: Antibacterial activity against Pseudomonas aeruginosa 77/2 after 18 to 24 hrs by agar dilution method; assay type: functional; outline: as §1
[9] = Antibacterial activity against Salmonella oranienburg after 18 to 24 hrs by agar dilution method; assay type: functional, Salmonella enterica subsp. enterica serovar Oranienburg; settings: Salmonella enterica; outline: as §1
Serratia marcescens [10] = test: Antibacterial activity against Serratia marcescens 6093 after 18 to 24 hrs by agar dilution method; assay type: functional; outline: as §1
Staphylococcus aureus [11] = test: Antibacterial activity against Staphylococcus aureus giorgio after 18 to 24 hrs by agar dilution method; assay type: functional; outline: as §1
Salmonella paratyphi = test: Antibacterial activity against Salmonella paratyphi A after 18 to 24 hrs by agar dilution method; assay type: functional, Salmonella enterica subsp. enterica serovar Paratyphi A; settings: Salmonella enterica
Outline: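 Agar dilution on test agar with serial twofold dilutions of compound. Overnight tryptosoy broth cultures diluted in the same broth to about 10⁶ cells/mL, then applied with an inoculating device. Plates incubated at 37 °C for 18–20 h.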

Enterobacter cloacae [12] = test: Antibacterial activity against Enterobacter cloacae 417 after 18 to 24 hrs by agar dilution method; assay type: functional; outline: as §1
Serratia marcescens [13] = test: Antibacterial activity against Serratia marcescens 3349 after 18 to 24 hrs by agar dilution method; assay type: functional; outline: as §1
Serratia marcescens [14] = test: Antibacterial activity against Serratia marcescens 14273 after 18 to 24 hrs by agar dilution method; assay type: functional; outline: as §1
Escherichia coli = test: Antibacterial activity against Escherichia coli 04 after 18 to 24 hrs by agar dilution method; assay type: functional; outline: as §1
Pseudomonas aeruginosa [15] = test: Antibacterial activity against Pseudomonas aeruginosa 9027 after 18 to 24 hrs by agar dilution method; assay type: functional; outline: as §1

Work on `C[C@@H](O)[C@H]1C(=O)N2C(C(=O)O)=C(SCCNC=N)C[C@H]12` [IMIPENEM ANHYDROUS] yielded an MIC (Providencia rettgeri [1]) of 0.2 µg/mL (≈ 0.668 µM), an MIC (Bacillus subtilis) of 0.03 µg/mL (≈ 0.1 µM) and an MIC (Staphylococcus aureus [2]) of 1.56 µg/mL (≈ 5.21 µM). The MIC (Streptococcus agalactiae) was 0.01 µg/mL (≈ 0.0334 µM), the MIC (Pseudomonas aeruginosa [3]) was 0.8 µg/mL (≈ 2.67 µM) and the MIC (Burkholderia cepacia) was 0.8 µg/mL (≈ 2.67 µM). The MIC (Pseudomonas aeruginosa [4]) was 0.8 µg/mL (≈ 2.67 µM), the MIC (Staphylococcus) was 0.025 µg/mL (≈ 0.0835 µM) and the MIC (Proteus vulgaris) was 0.1 µg/mL (≈ 0.334 µM). The MIC (Providencia rettgeri [5]) was 0.2 µg/mL (≈ 0.668 µM), the MIC (Enterobacter cloacae [6]) was 0.1 µg/mL (≈ 0.334 µM) and the MIC (Enterococcus faecium) was less than 0.01 µg/mL. For the same compound, the MIC (Citrobacter freundii) was 0.391 µg/mL (≈ 1.31 µM), the MIC (Salmonella typhimurium) was 0.4 µg/mL (≈ 1.34 µM) and the MIC (Proteus mirabilis) was 0.2 µg/mL (≈ 0.668 µM). For the same compound, the MIC (Klebsiella pneumoniae) was 0.781 µg/mL (≈ 2.61 µM), the MIC [7] was less than 0.01 µg/mL and the MIC (Pseudomonas aeruginosa [8]) was 0.8 µg/mL (≈ 2.67 µM). For the same compound, the MIC [9] was 0.4 µg/mL (≈ 1.34 µM), the MIC (Serratia marcescens [10]) was 0.4 µg/mL (≈ 1.34 µM) and the MIC (Staphylococcus aureus [11]) was 0.02 µg/mL (≈ 0.0668 µM). It also gave an MIC (Salmonella paratyphi) of 0.1 µg/mL (≈ 0.334 µM), an MIC (Enterobacter cloacae [12]) of 0.1 µg/mL (≈ 0.334 µM) and an MIC (Serratia marcescens [13]) of 0.781 µg/mL (≈ 2.61 µM). For the same compound, the MIC (Serratia marcescens [14]) was 0.8 µg/mL (≈ 2.67 µM), the MIC (Escherichia coli) was 0.195 µg/mL (≈ 0.651 µM) and the MIC (Pseudomonas aeruginosa [15]) was 0.8 µg/mL (≈ 2.67 µM).
